The source of these data is ChEMBL document CHEMBL5653630, “Activation of the p53-MDM4 regulatory axis defines the anti-tumour response to PRMT5 inhibition through its role in regulating cellular splicing” (Sci Rep, 2018).

Common to all, as to format: functional
In experiment [1] the test system is HCC1806. Put plainly: Antiproliferative activity against human HCC1806 cells assessed as cell growth inhibition incubated for 6 days by celltiter-glo assay. The conditions noted are these: HCC1806, 144 h, time 6 day. The method, boiled down:
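Cells were seeded in 384-well plates and incubated 24 h, then treated in duplicate with a 20-point, 2-fold dilution series (top dose ≤29 μM, ≤0.15% DMSO) for 6 days. CellTiter-Glo luminescence was read on day 0 and day 6. A 4-parameter fit was used, and curves needed at least 1.5 population doublings. gIC50 is the midpoint of the growth window between DMSO and T0.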

Experiment [2] in a line: Antiproliferative activity against human MINO cells assessed as cell growth inhibition incubated for 6 days by celltiter-glo assay. The conditions noted are these: 144 h, time 6 day. The method, boiled down: (§1)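 Cells seeded in 384-well plates at an optimized density and held 24 h. Day 0: treated in duplicate with a 20-point two-fold series (top dose ≤29 μM, ≤0.15% DMSO) and incubated 6 days. CellTiter-Glo luminescence read at Day 0 and Day 6. Four-parameter fit. gIC50 = midpoint of the growth window between DMSO and T0. Curves required ≥1.5 population doublings.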

Experiment [3] has as its system MDA-MB-453. Put plainly: Antiproliferative activity against human MDA-MB-453 cells assessed as cell growth inhibition incubated for 6 days by celltiter-glo assay. The conditions noted are these: MDA-MB-453, 144 h, time 6 day. In outline:
as §1

Experiment [4] concerns SU-DHL-16. Briefly: Antiproliferative activity against human SU-DHL-16 cells assessed as cell growth inhibition incubated for 6 days by celltiter-glo assay. As to conditions: SU-DHL-16, 144 h, time 6 day. In outline: as §1
The subject of experiment [5] is Rec1. Briefly: Antiproliferative activity against human REC1 cells assessed as cell growth inhibition incubated for 6 days by celltiter-glo assay. The conditions noted are these: Rec1, 144 h, time 6 day. The method, boiled down:
as §1

The test system of experiment [6] is SU-DHL10. Briefly: Antiproliferative activity against human SU-DHL-10 cells assessed as cell growth inhibition incubated for 6 days by celltiter-glo assay. The conditions noted are these: SU-DHL10, 144 h, time 6 day. The method, boiled down: as §1
In experiment [7] the test system is JeKo-1. Put plainly: Antiproliferative activity against human JeKo-1 cells assessed as cell growth inhibition incubated for 6 days by celltiter-glo assay. The conditions noted are these: JeKo-1, 144 h, time 6 day. The method, boiled down: as §1
Experiment [8] relates to LP-1. Put plainly: Antiproliferative activity against human LP-1 cells assessed as cell growth inhibition incubated for 6 days by celltiter-glo assay. As to conditions: LP-1, 144 h, time 6 day. The method, boiled down:
as §1

Experiment [9] has as its system SU-DHL-5. Briefly: Antiproliferative activity against human SU-DHL-5 cells assessed as cell growth inhibition incubated for 6 days by celltiter-glo assay. The conditions noted are these: SU-DHL-5, 144 h, time 6 day. In outline: as §1
Experiment [10] has as its system MDA-MB-468. Put plainly: Induction of cell cycle arrest in human MDA-MB-468 cells assessed as decrease in 2n cell population measured upto 5000 nM measured for 2 to 7 days by propidium iodide staining based flow cytometric analysis. As to conditions: time 2-7 day.
The test system of experiment [11] is SUD4. Briefly: Antiproliferative activity against human SU-DHL-4 cells assessed as cell growth inhibition incubated for 6 days by celltiter-glo assay. As to conditions: SU-DHL-4, 144 h, time 6 day. In outline:
as §1

Experiment [12] relates to NU-DHL-1. Briefly: Antiproliferative activity against human NU-DHL-1 cells assessed as cell growth inhibition incubated for 6 days by celltiter-glo assay. As to conditions: NU-DHL-1, 144 h, time 6 day. In outline:
as §1

Experiment [13] has as its system DMS-53. Put plainly: Antiproliferative activity against human DMS-53 cells assessed as cell growth inhibition incubated for 10 days. As to conditions: DMS-53, 240 h, time 10 day. The method, boiled down:
(§2)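 Outsourced panel run in 384-well plates. Cells were grown in RPMI-1640/10% FBS or a special medium at 37°C, 5% CO2. Compound was added 24 h after seeding as a 10-point, 3.16-fold series in 0.1% DMSO. Medium was refreshed and cells re-dosed at 168 h, with a time-zero plate kept. At 240 h cells were fixed, nuclei stained and imaged. gIC50 is growth midway between untreated and time zero, from a 4-parameter fit.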

Experiment [14] relates to C-33-A. Briefly: Antiproliferative activity against human C-33-A cells assessed as cell growth inhibition incubated for 10 days. As to conditions: 240 h, time 10 day. The method, boiled down: (§3)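 Cells kept in RPMI-1640 with 10% FBS, 2 mM L-alanyl-L-glutamine and 1 mM Na pyruvate (or a special medium) at 37°C, 5% CO2. Compound added 24 h after seeding, 10 concentrations in 3.16-fold dilution, 0.1% DMSO final. Medium replaced and cells re-dosed at 168 h; 240 h incubation. Nuclei fixed, dye-stained and imaged. gIC50 = growth midway between untreated and time-zero cell counts, from a 4-parameter fit.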

In experiment [15] the test system is DU-145. Briefly: Antiproliferative activity against human DU-145 cells assessed as cell growth inhibition incubated for 10 days. As to conditions: DU-145, 240 h, time 10 day. In outline: as §2
Experiment [16] concerns NCI-H295R. Briefly: Antiproliferative activity against human NCI-H295R cells assessed as cell growth inhibition incubated for 10 days. The conditions noted are these: 240 h, time 10 day.
In experiment [17] the test system is EB-3. Put plainly: Antiproliferative activity against human EB-3 cells assessed as cell growth inhibition incubated for 10 days. As to conditions: EB-3, 240 h, time 10 day. The method, boiled down: as §2
The subject of experiment [18] is U2OS. Put plainly: Antiproliferative activity against human U2OS cells assessed as cell growth inhibition incubated for 10 days. The conditions noted are these: 240 h, time 10 day.
A short description of experiment [19]: Antiproliferative activity against human C32TG cells assessed as cell growth inhibition incubated for 10 days. The conditions noted are these: 240 h, time 10 day. In outline: as §3
The subject of experiment [20] is DMS-273. Briefly: Antiproliferative activity against human DMS-273 cells assessed as cell growth inhibition incubated for 10 days. The conditions noted are these: DMS-273, 240 h, time 10 day. The method, boiled down:
as §2

Experiment [21] has as its system ARH-77. Put plainly: Antiproliferative activity against human ARH-77 cells assessed as cell growth inhibition incubated for 10 days. The conditions noted are these: ARH-77, 240 h, time 10 day. In outline:
as §3

Experiment [22] in a line: Antiproliferative activity against human OCUG-1 cells assessed as cell growth inhibition incubated for 10 days. The conditions noted are these: OCUG-1, 240 h, time 10 day.
Experiment [23] concerns HCT-15. Briefly: Antiproliferative activity against human HCT-15 cells assessed as cell growth inhibition incubated for 10 days. As to conditions: HCT-15, 240 h, time 10 day. In outline: as §2
A short description of experiment [24]: Antiproliferative activity against human KHOS-240S cells assessed as cell growth inhibition incubated for 10 days. The conditions noted are these: 240 h, time 10 day. The method, boiled down: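 Eurofins-panel 10-day assay in 384-well plates. Cells grown in RPMI-1640 with 10% FBS, 2 mM L-alanyl-L-glutamine and 1mM Na pyruvate, or a special medium, at 37°C in 5% CO₂. Compound added 24 h after seeding, 10-point 3.16-fold series in 0.1% DMSO. Medium replaced and compound re-dosed at 168 h. Nuclei fixed and stained after 240 h, then imaged to give a relative cell count. gIC50 is the concentration giving growth midway between untreated and time-zero counts, from a 4-parameter fit.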

Experiment [25] relates to FaDu. Put plainly: Antiproliferative activity against human FaDu cells assessed as cell growth inhibition incubated for 10 days. As to conditions: 240 h, time 10 day. The method, boiled down: as §2
Experiment [26] is described as follows: Antiproliferative activity against human CML-T1 cells assessed as cell growth inhibition incubated for 10 days. As to conditions: CML-T1, 240 h, time 10 day. In outline:
as §3

Experiment [27] deals with MC-IXC. Briefly: Antiproliferative activity against human MC-IXC cells assessed as cell growth inhibition incubated for 10 days. The conditions noted are these: 240 h, time 10 day.
The test system of experiment [28] is U-251. Put plainly: Antiproliferative activity against human U-251MG cells assessed as cell growth inhibition incubated for 6 days by celltiter-glo assay. The conditions noted are these: U-251, 144 h, time 6 day. In outline: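 Cells seeded in 384-well plates at an optimized density and held 24 h. CellTiter-Glo luminescence read at Day 0 and Day 6. Four-parameter fit. gIC50 = midpoint of the growth window between DMSO and T0. Curves required ≥1.5 population doublings.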

The structures appear in SMILES notation. Activity calls are given as the source filed them. The calls are words filed in the database; no cut-off is given here.

Take `CC(=O)N1CCC(Nc2cc(C(=O)NC[C@H](O)CN3CCc4ccccc4C3)ncn2)CC1` [PEMRAMETOSTAT]: the GI50 in experiment [1] came out at 98 nM; in experiment [2], 130 nM; in experiment [3] it was 29 nM; in [4] it was 99 nM; in experiment [5], 2110 nM; in [6], 54 nM. Also, the GI50 came to 5400 nM in experiment [7]; 1940 nM in [8]; 28 nM in [9]; 492 nM in [11]; 333 nM in experiment [12]. In addition, the result in [10] was inactive.
Regarding `O=C(NC[C@H](O)CN1CCc2ccccc2C1)c1ccnc(NC2CCC2)c1`, the GI50 stood at 106 nM in [13]; 228 nM in experiment [14]; 151 nM in [15]; 10000 nM in experiment [16]; 261 nM in experiment [1]; 299 nM in experiment [17]. Moreover, the concentration for 50% growth inhibition (GI50) in [18] is 485 nM; in experiment [2], 536 nM; in [3], 343 nM; in experiment [4] it was 124 nM; in [19], 103 nM; in experiment [20], 298 nM. The GI50 in experiment [21] turned out to be 44.4 nM; in [5], 1990 nM; in [6], 495 nM; in experiment [22] it was 379 nM; in [23] it was 68.4 nM; in experiment [24] it was 124 nM. Further, the GI50 in [25] was found to be 15.4 nM; in experiment [7], 6190 nM; in [26], 16.1 nM; in experiment [8] it was 975 nM; in [9], 132 nM; in experiment [27], 615 nM. The values for the GI50 in experiment [28], in experiment [11] and in [12] were 3490 nM, 571 nM and 101 nM, respectively.
